From PubChem BioAssay
Shown is part of a subset that was picked to be rich in hits.
GASC1 inh: KDM4C (human) demethylase inhibition; GST-KDM4C 2-372, H3K9me3 peptide, LANCE TR-FRET; inhibition, % at 12.5 µM; hit rate 0.15% among 96,000; AID 720574;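 active means mean replicate inhibition above about 25%, with at least 55% of replicates also reaching it, limit read from the data, passing the limit was not always enough; inconclusive means only one of those two conditions met; inactive means neither condition met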
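material = GST-tagged GASC-1 (JMJD2C) catalytic fragment, aa 2-372 | amount = enzyme final amount 10 nM | medium = HEPES buffer, pH 7.5, plus ascorbate | also added = H3K9me3 peptide substrate, Fe(II), 2-oxoglutarate | dosing = single dose | times = 30 min demethylation and 1 h detection at room temperature | detection = LANCE TR-FRET | read-out basis = Fall in 671/618 emission ratio as inhibition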
IDH1 mut inh: blocks human IDH1 R132H reductase activity | O75874 | diaphorase/resazurin fluorescence, 60 min | inhibition, % at 10 µM | hit rate 0.18% among 70,000 | AID 624101; in the data active means inhibition above about 34%; inconclusive means no clear call, values can overlap the other calls; inactive means below about 11%;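 further: 0% = DMSO and 100% = no enzyme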
Target sequence (O75874 whole entry R132H): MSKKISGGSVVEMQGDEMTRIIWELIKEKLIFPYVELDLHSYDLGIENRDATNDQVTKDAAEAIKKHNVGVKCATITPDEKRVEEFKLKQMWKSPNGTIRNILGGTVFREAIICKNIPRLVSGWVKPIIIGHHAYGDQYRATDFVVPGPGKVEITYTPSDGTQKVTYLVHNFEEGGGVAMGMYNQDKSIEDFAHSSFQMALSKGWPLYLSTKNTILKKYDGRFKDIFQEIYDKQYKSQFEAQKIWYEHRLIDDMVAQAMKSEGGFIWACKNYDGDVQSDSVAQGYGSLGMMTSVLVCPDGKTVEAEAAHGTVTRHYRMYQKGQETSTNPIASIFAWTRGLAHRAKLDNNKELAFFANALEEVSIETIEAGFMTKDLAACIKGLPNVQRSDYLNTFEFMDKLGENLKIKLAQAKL
T cruzi growth-1: inhibitors of T. cruzi proliferation; T. cruzi beta-gal in NIH3T3, GalScreen luminescence, 90 h; inhibition, % at 8.34 µM; hit rate 5.9% among 77,000; AID 624255;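 active means mean inhibition above about 93%, with at least 55% of replicates each passing it, limit read from the data, passing the limit was not always enough; inconclusive means only one of those two conditions holds; inactive means neither condition holds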
T cruzi growth-2: inhibitors of T. cruzi proliferation. inhibition, % at 8.35 µM. AID 651739. hit rate 72% among 5,600. T. cruzi beta-gal in NIH3T3, GalScreen luminescence, 90 h. shares compounds with T cruzi growth-1;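 active means mean replicate inhibition above about 95% and at least 55% of replicates individually reaching it, limit read from the data; inconclusive means only one of the two criteria is met; inactive means neither criterion is met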
T cruzi growth-3: inhibitors of T. cruzi proliferation; shares compounds with T cruzi growth-1; T. cruzi beta-gal in NIH3T3, GalScreen luminescence, 90 h; inhibition, % at 2.09 µM; hit rate 21% among 5,600;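 active means mean inhibition above about 95%, with at least 55% of replicates also reaching it, limit read from the data; inconclusive means meets just one of the two conditions; inactive means meets neither condition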;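 further: plate controls were neutral control median for no effect and positive control median for full effect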
3T3 cytotox: cytotoxicity in mouse NIH/3T3 fibroblasts. shares compounds with T cruzi growth-1. NIH/3T3 viability, CellTiter-Glo ATP luminescence, 90 h. cytotoxicity (signal decrease), % at 8.35 µM. hit rate 14% among 5,600;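 active means mean signal decrease across replicates above about 35% based on untreated-well scatter, with enough replicates individually passing, limit read from the data; inconclusive means no rule stated though some were filed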;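 further: 0% = median of neutral control wells and 100% = median of positive control wells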
3T3 cytotox 2: kills mouse NIH/3T3 fibroblasts; shares compounds with T cruzi growth-1; NIH/3T3 viability, CellTiter-Glo ATP luminescence, 90 h; inhibition, % at 24.9 µM; hit rate 56% among 5,600;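 active means mean loss of cell viability signal at or above a set limit, and enough replicates individually reaching it; inconclusive means meets only the mean limit or only the replicate share; inactive means meets neither condition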;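 further: 0% = median of neutral control wells and 100% = median of positive control wells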
* marks the source's active call; other numbers are inactive results; ? = inconclusive; . = no result given.

SMILES	GASC1 inh	IDH1 mut inh	T cruzi growth-1	T cruzi growth-2	T cruzi growth-3	3T3 cytotox	3T3 cytotox 2
O=C(NCC1CC1)[C@@H]1[C@@H](CO)[C@@H]2Cn3c(ccc(-c4cccnc4)c3=O)[C@@H]2N1Cc1cocn1	4	.	20	.	.	.	.
C[C@@H]1CCCCO[C@H](CN(C)C(=O)NC2CCCCC2)[C@H](C)CN([C@@H](C)CO)C(=O)c2cc(N(C)C)ccc2O1	4	.	79	.	.	.	.
O=C(C[C@H]1CC[C@H]2[C@@H](COC[C@H](O)CN2C(=O)c2cnccn2)O1)NCc1ccc(Oc2ccccc2)cc1	-3	.	.	.	.	.	.
C[C@H](CO)N1C[C@H](C)[C@@H](CN(C)Cc2ccncc2)OCCCC[C@H](C)Oc2ccc(NC(=O)Nc3cccc4ccccc34)cc2C1=O	-2	-8	43	.	.	.	.
O=C(Nc1ccc(C(F)(F)F)cc1)N[C@H]1CC[C@@H](CCNC(=O)c2ccccc2F)O[C@H]1CO	-1	0	139*	45	31	-14	-4
C[C@@H]1CCCCO[C@@H](CN(C)CC2CCCCC2)[C@H](C)CN([C@@H](C)CO)C(=O)c2cc(NS(=O)(=O)c3ccc(Cl)cc3)ccc2O1	0	1	102*	105*	94	26	106*
CN(C)CC(=O)N1[C@H](C#N)[C@@H](c2ccc(C#CC3CCCCC3)cc2)[C@@H]1CO	-1	.	72	.	.	.	.
COc1ccc(NC(=O)N(C)C[C@H]2OCCCC[C@H](C)Oc3ccc(NC(=O)Nc4ccc(F)cc4)cc3C(=O)N([C@@H](C)CO)C[C@H]2C)cc1	-2	.	-23	.	.	.	.
N#C[C@@H]1[C@@H](c2ccc(C3=CCCCC3)cc2)[C@@H](CO)N1S(=O)(=O)c1ccccc1	2	.	96*	102*	56	55*	60*
COc1ccc2c3c([nH]c2c1)[C@@H](CO)N(CC1CCCCC1)CC31CN(C(=O)C2CCOCC2)C1	9	.	.	.	.	.	.
COc1cccc(S(=O)(=O)N[C@@H]2CC[C@@H](CCn3cc(-c4ccc(F)cc4)nn3)O[C@@H]2CO)c1	-2	0	-25	.	.	.	.
N#C[C@H]1[C@@H](c2ccccc2)[C@H](CO)N1S(=O)(=O)c1cccc(F)c1	1	.	-11	.	.	.	.
C[C@H](NC(=O)C[C@H]1C[C@@H]2c3cc(NC(=O)Nc4ccc(C(F)(F)F)cc4)ccc3O[C@@H]2[C@@H](CO)O1)c1ccccc1	0	-1	20	.	.	.	.
O=C(C[C@@H]1CC[C@H]2[C@@H](COC[C@@H](O)CN2Cc2cc(F)ccc2F)O1)NCc1ccc(F)cc1	-1	.	7	.	.	.	.
COc1ccccc1-c1ccc2c(c1)O[C@@H](CN(C)S(=O)(=O)c1ccccc1)[C@@H](C)CN([C@H](C)CO)S2(=O)=O	.	.	90*	105*	58	60*	49*
COc1ccc(CN(C)C[C@@H]2OCCCC[C@H](C)Oc3ccc(NC(=O)Nc4ccc(OC)cc4)cc3C(=O)N([C@@H](C)CO)C[C@H]2C)cc1	1	.	-2	.	.	.	.
C[C@H](CO)N1C[C@H](C)[C@H](CN(C)S(=O)(=O)c2ccc(F)cc2)OCCCC[C@H](C)Oc2ccc(NC(=O)Nc3ccc(F)cc3)cc2C1=O	0	1	103*	103*	68	18	45*
O=C(C[C@H]1CC[C@H]2[C@@H](COC[C@H](O)CN2S(=O)(=O)c2ccc(F)cc2)O1)N[C@H]1CCN(Cc2ccccc2)C1	1	.	100*	70	53	-11	-21
CCN1[C@H](C(=O)OC)[C@@H](CO)[C@@H]2Cn3c(ccc(-c4cccc(C(=O)N(C)C)c4)c3=O)[C@@H]21	4	.	96*	-38	-44	-12	-14
C[C@@H]1CCCCO[C@@H](CN(C)S(=O)(=O)c2cccs2)[C@H](C)CN([C@@H](C)CO)C(=O)c2cc(NC(=O)Nc3ccc(C(F)(F)F)cc3)ccc2O1	1	.	100*	105*	114*	5	-8
CC(C)CC#Cc1ccc2c(c1)O[C@@H](CN(C)C(=O)c1ccccc1)[C@H](C)CN([C@H](C)CO)S2(=O)=O	-2	0	.	.	.	.	.
CN(CC(=O)N1CCN(c2ccccn2)CC1)S(=O)(=O)c1ccc2ccccc2c1	.	0	.	.	.	.	.
C[C@@H]1CCCCO[C@H](CN(C)C(=O)Nc2ccc(C(F)(F)F)cc2)[C@H](C)CN([C@H](C)CO)C(=O)c2cc(NC(=O)c3ccccc3)ccc2O1	0	-1	102*	110*	106*	-3	-11
O=C(Cc1ccncc1)N1CC[C@@H]2[C@H]1c1cc(-c3ccccc3F)ccc1N[C@@H]2CO	1	.	118*	99*	27	-7	11
N#C[C@@H]1[C@@H](c2ccc(-c3ccc(F)cc3)cc2)[C@H](CO)N1c1nc(-c2ccccc2)cs1	-4	.	103*	107*	71	11	25
SMILES	GASC1 inh	IDH1 mut inh	T cruzi growth-1	T cruzi growth-2	T cruzi growth-3	3T3 cytotox	3T3 cytotox 2
CN1CCN(C(=O)C[C@@H]2CC[C@H]3[C@@H](COC[C@H](O)CN3CC3CCOCC3)O2)CC1	2	.	40	.	.	.	.
C[C@H](CO)N1C[C@H](C)[C@@H](CN(C)Cc2ccc3c(c2)OCO3)Oc2ccc(NC(=O)Nc3cccc4ccccc34)cc2CC1=O	-1	0	109*	101*	104*	41*	52*
CN1C(=O)c2cc(NC(=O)Cc3cccs3)ccc2OC[C@@H]2O[C@@H](CC(=O)N[C@H]3CCN(Cc4ccccc4)C3)CC[C@@H]21	-1	.	?	89	85	-18	4
C[C@H](CO)N1C[C@H](C)[C@@H](CN(C)Cc2cccc(C(=O)O)c2)OCc2ccccc2-c2ccccc2C1=O	3	0	60	.	.	.	.
C[C@@H]1CCCCO[C@@H](CN(C)CC2CCCCC2)[C@@H](C)CN([C@@H](C)CO)C(=O)c2cc(NS(=O)(=O)c3ccc(Cl)cc3)ccc2O1	-2	.	64	.	.	.	.
C[C@@H]1CCCCO[C@H](CN(C)Cc2ccncc2)[C@@H](C)CN([C@@H](C)CO)C(=O)c2cc(NC(=O)c3ccncc3)ccc2O1	0	4	22	.	.	.	.
C[C@@H]1CN([C@H](C)CO)C(=O)c2cc(NC(=O)Nc3ccc4c(c3)OCO4)ccc2O[C@@H](C)CCCCO[C@@H]1CN(C)Cc1ccc(C(F)(F)F)cc1	-2	.	81	.	.	.	.
